The record followed here is ChEMBL document CHEMBL1268907, “Synthesis and evaluation of benzoxazole derivatives as 5-lipoxygenase inhibitors” (Bioorg Med Chem, 2010).

Test [1] addresses T1, Polyunsaturated fatty acid 5-lipoxygenase (Mus musculus, UniProt P48999).
T1 sequence (P48999 whole entry): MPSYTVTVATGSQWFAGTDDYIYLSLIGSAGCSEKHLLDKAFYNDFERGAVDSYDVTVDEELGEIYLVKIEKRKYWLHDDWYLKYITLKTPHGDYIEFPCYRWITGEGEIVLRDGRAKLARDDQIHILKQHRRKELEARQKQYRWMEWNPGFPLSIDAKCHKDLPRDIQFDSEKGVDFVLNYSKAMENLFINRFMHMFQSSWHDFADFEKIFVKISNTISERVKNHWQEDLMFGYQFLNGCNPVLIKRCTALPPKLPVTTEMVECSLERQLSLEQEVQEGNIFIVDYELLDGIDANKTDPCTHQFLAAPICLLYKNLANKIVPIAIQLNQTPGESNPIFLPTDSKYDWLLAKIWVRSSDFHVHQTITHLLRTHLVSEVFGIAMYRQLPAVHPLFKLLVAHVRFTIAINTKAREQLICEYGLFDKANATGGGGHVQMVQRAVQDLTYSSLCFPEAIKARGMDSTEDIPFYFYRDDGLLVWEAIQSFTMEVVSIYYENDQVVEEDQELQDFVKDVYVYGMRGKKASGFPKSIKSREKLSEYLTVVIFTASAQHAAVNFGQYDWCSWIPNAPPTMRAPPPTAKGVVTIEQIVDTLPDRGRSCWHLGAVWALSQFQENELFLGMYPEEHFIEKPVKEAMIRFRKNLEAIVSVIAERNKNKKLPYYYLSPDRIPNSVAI
Description: Inhibition of 5-lipoxygenase in BALB/c mouse BMMC assessed as LTC4 release after 20 mins by enzyme immunoassay. The gist of the method:
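Bone marrow mast cells from male Balb/c mice, cultured up to 4 weeks in enriched RPMI + 10% FBS + IL-3 (2 ng/mL); >98% purity by toluidine blue staining. Cells at 1×10^6/mL pre-incubated with compound in DMSO (final <0.5%) for 30 min at 37 °C, then stimulated with SCF 100 ng/mL for 20 min. Supernatant LTC4 measured by EIA in triplicate; % reduction calculated.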

The subject of test [2] is Mus musculus. Description: Antiasthamatic activity against ovalbumin-induced airway hyperresponsiveness mouse model assessed as reduction of increase in penh value at 30 mg/kg, po administered 24 hrs after last ovalbumin challenge measured after 24 hrs by plethysmography. Details: dose 30 mg/kg. It is filed as functional, organism-based. A digest of the protocol: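 OVA/alum-sensitized mice (i.p., days 0 and 11) challenged with 1% OVA aerosol, given 30 mg/kg orally. 24 h after final aerosol, whole-body plethysmography was run: PBS aerosol, then methacholine 12.5, 25 and 50 mg/mL for 3 min each, with 5 min recording per step. Peak Penh at each dose expressed as % of basal PBS Penh.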

Test [3] relates to Mus musculus. Put plainly: Antiasthamatic activity against ovalbumin-induced airway hyperresponsiveness mouse model assessed as reduction of eosinophils infiltration at 30 mg/kg, po measured 48 hrs after ovalbumin challenge. In kind it is functional, organism-based. Details: dose 30 mg/kg. The gist of the method: (§1)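 Mice sensitized i.p. with OVA/alum on days 0 and 11 and challenged with 1% OVA aerosol on days 19–21 and 25. Oral dosing at 30 mg/kg. Lungs taken 48 h after last challenge, fixed 24 h in 10% neutral-buffered formalin, paraffin-embedded, cut at 4 µm and H&E stained. Peribronchial/perivascular infiltration scored 0–3 blind by two independent investigators.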

Test [4] deals with Mus musculus. Put plainly: Antiasthamatic activity against ovalbumin-induced airway hyperresponsiveness mouse model assessed as reduction of bronchoalveolar lavage fluid IL-4 level at 30 mg/kg, po measured 48 hrs after ovalbumin challenge. In kind it is functional, Lung. A digest of the protocol:
(§2)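 OVA sensitization i.p. (20 µg OVA with 2 mg aluminum hydroxide in PBS pH 7.4, days 0 and 11), then airway challenge with 1% OVA aerosol for 20 min on days 19, 20, 21 and 25. Compound given orally at 30 mg/kg. BALF collected 48 h after last challenge by three 0.5 mL ice-cold PBS lavages and centrifuged. IL-4, IL-5 and IL-13 measured by mouse ELISA (detection limit 250 pg/mL). n = 5–6 per group, mean ± SEM.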

For test [5], the system named is Mus musculus. Description: Antiasthamatic activity against ovalbumin-induced airway hyperresponsiveness mouse model assessed as reduction of plasma IgE level at 30 mg/kg, po measured 48 hrs after ovalbumin challenge (reference value: 41.82 +/- 10.57 ng/ml). In kind it is functional.
The test system of test [6] is Mus musculus. Put plainly: Antiasthamatic activity against ovalbumin-induced airway hyperresponsiveness mouse model assessed as reduction of bronchoalveolar lavage fluid IL-13 level at 30 mg/kg, po measured 48 hrs after ovalbumin challenge. It is filed as functional, Lung. A digest of the protocol: as §2
Test [7] relates to Mus musculus. Put plainly: Antiasthamatic activity against ovalbumin-induced airway hyperresponsiveness mouse model assessed as reduction of bronchoalveolar lavage fluid IL-5 level at 30 mg/kg, po measured 48 hrs after ovalbumin challenge. It is filed as functional, Lung. The gist of the method: as §2
For test [8], the system named is Mus musculus. Put plainly: Antiasthamatic activity against ovalbumin-induced airway hyperresponsiveness mouse model assessed as reduction of mononuclear cells infiltration at 30 mg/kg, po measured 48 hrs after ovalbumin challenge. The arrangement: dose 30 mg/kg. It is filed as functional, organism-based. The gist of the method:
as §1

Each structure is given as a SMILES string. Activity calls are given as the source filed them. The rule behind the calls is not given here.

Consider `COc1cccc(Nc2nc3cc(C)ccc3o2)c1`, for which the IC50 in test [1] is 6.83 µM.

For `CSc1ccc(Nc2nc3cc(C)ccc3o2)cc1`, in test [1], the IC50 amounted to 7.31 µM.

On to `Clc1ccc2oc(Nc3ccccc3)nc2c1`, for which the IC50 in test [1] was 4.5 µM.

With `CCc1ccc(Nc2nc3cc(C)ccc3o2)cc1`, the result in the test with Mus musculus [2], in the test on Mus musculus [3] and in the test on Mus musculus [8] was Active. Also, the Activity in the test on Mus musculus [4] stood at 198.34 ng/mL; with Mus musculus [5] it was 19.21 ng/mL; in the test with Mus musculus [6], 64.3 ng/mL; with Mus musculus [7] it was 116.92 ng/mL. In addition, the IC50 in test [1] amounted to 0.12 µM.

For the molecule `COc1ccc2oc(Nc3cccc(Br)c3)nc2c1`, the IC50 in test [1] worked out at 2.03 µM.

With `COc1ccc2oc(Nc3ccc(SC)cc3)nc2c1`, the IC50 in test [1] worked out at 2.77 µM.

As to `COc1ccc2oc(Nc3ccc(C(C)C)cc3)nc2c1`, the IC50 in test [1] was 2.64 µM.

`CCc1ccccc1Nc1nc2cc(C)ccc2o1`: the IC50 in test [1] came out at 5.66 µM.

Consider `Cc1ccc2oc(Nc3ccccc3)nc2c1`, for which the IC50 in test [1] came to 4.6 µM.

On to `CCc1ccc(Nc2nc3cc(Cl)ccc3o2)cc1`, for which the outcome in the test on Mus musculus [2], in the test on Mus musculus [3] and with Mus musculus [8] was Active. Besides, the Activity turned out to be 163.49 ng/mL with Mus musculus [4], 25.44 ng/mL with Mus musculus [5], 71.91 ng/mL in the test on Mus musculus [6] and 110.91 ng/mL with Mus musculus [7].

Turning to `COc1ccc2oc(Nc3ccccc3)nc2c1`, the IC50 in test [1] came to 7.88 µM.

The term IC50 denotes the concentration that inhibits the measured activity by half.
